Source: ChEMBL document CHEMBL3046238, “Synthesis and biological activity evaluation of 1,2,3-thiadiazole derivatives as potential elicitors with highly systemic acquired resistance” (2009)

Assays:
Type in all cases: functional
Tobacco mosaic virus [1] = assay: (§1) Induction of systemic acquired resistance against Tobacco mosaic virus (TMV) in tobacco plants exposed to 1000 ug/mL compound through irrigation based soil treatment followed by 7 days culture under green house conditions assessed as inhibition of viral growth in leaves infected with Tobacco mosaic virus (TMV) measured 72 hr post viral infection by half-leaf juice rubbing method; design: scale not given: the % may be the effect or the level left
How it was run: (§2)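 Tobacco plants received compound by leaf spray or by soil irrigation, with double-distilled water as CK. Newly grown leaves were then rub-inoculated with TMV (5.88×10-2 μg/mL), and plants were kept at 25 °C for 72 h. Lesions on inoculated leaves were counted. Inhibition = (CK−A)/CK×100 from mean lesion numbers versus control.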

Tobacco mosaic virus [2] = assay: In vivo antiviral activity against Tobacco mosaic virus (TMV) infected tobacco leaves exposed to 50 ug/mL for 20 min assessed as inhibition of viral growth measured 72 hr post compound treatment compound by half-leaf juice rubbing method
How it was run: (§3)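 Half-leaf method on tobacco. A fresh leaf from a plant at the 5-6 leaf age was rub-inoculated with TMV (5.88×10-2 μg/mL) and cut along the main vein. One half was immersed in compound solution and the other in double-distilled water, each for 20 min. Halves were kept at 25 °C and 100% humidity for 72 h, then lesions were counted. Three replicates were run. Inhibition = (CK−A)/CK×100 from mean lesion numbers.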

Tobacco mosaic virus [3] = assay: In vivo antiviral activity against Tobacco mosaic virus (TMV) infected tobacco leaves exposed to 500 ug/mL for 20 min assessed as inhibition of viral growth measured 72 hr post compound treatment compound by half-leaf juice rubbing method; how it was run: as §3
Tobacco mosaic virus [4] = assay: as §1, with “100” for “1000”, “leaf spray” for “irrigation based soil treatment”; design: scale not given: the % may be the effect or the level left; how it was run: as §2
Tobacco mosaic virus [5] = assay: Antiviral activity against Tobacco mosaic virus (TMV) infected tobacco leaves exposed to 500 ug/mL for 20 min assessed as inhibition of viral growth measured 72 hr post compound treatment compound by half-leaf juice rubbing method; how it was run: as §3
Tobacco mosaic virus [6] = assay: as §1, with “500” for “1000”; design: scale not given: the % may be the effect or the level left; how it was run: as §2
Tobacco mosaic virus [7] = assay: as §1, with “500” for “1000”, “leaf spray” for “irrigation based soil treatment”; design: scale not given: the % may be the effect or the level left; how it was run: as §2
Tobacco mosaic virus [8] = assay: as §1, with “50” for “1000”; design: scale not given: the % may be the effect or the level left; how it was run: as §2
Tobacco mosaic virus [9] = assay: In vivo antiviral activity against Tobacco mosaic virus (TMV) infected tobacco leaves exposed to 2000 ug/mL for 20 min assessed as inhibition of viral growth measured 72 hr post compound treatment compound by half-leaf juice rubbing method; how it was run: as §3
Tobacco mosaic virus [10] = assay: In vivo antiviral activity against Tobacco mosaic virus (TMV) infected tobacco leaves exposed to 100 ug/mL for 20 min assessed as inhibition of viral growth measured 72 hr post compound treatment compound by half-leaf juice rubbing method; how it was run: as §3
Tobacco mosaic virus [11] = assay: as §1, with “50” for “1000”, “leaf spray” for “irrigation based soil treatment”; design: scale not given: the % may be the effect or the level left; how it was run: as §2
Tobacco mosaic virus [12] = assay: Antiviral activity against Tobacco mosaic virus (TMV) infected tobacco leaves exposed to 100 ug/mL for 20 min assessed as inhibition of viral growth measured 72 hr post compound treatment compound by half-leaf juice rubbing method; how it was run: as §3
Tobacco mosaic virus [13] = assay: Antiviral activity against Tobacco mosaic virus (TMV) infected tobacco leaves exposed to 2000 ug/mL for 20 min assessed as inhibition of viral growth measured 72 hr post compound treatment compound by half-leaf juice rubbing method; how it was run: as §3
Tobacco mosaic virus [14] = assay: Antiviral activity against Tobacco mosaic virus (TMV) infected tobacco leaves exposed to 1000 ug/mL for 20 min assessed as inhibition of viral growth measured 72 hr post compound treatment compound by half-leaf juice rubbing method; how it was run: as §3
Tobacco mosaic virus [15] = assay: as §1, with “100” for “1000”; design: scale not given: the % may be the effect or the level left; how it was run: as §2
Tobacco mosaic virus [16] = assay: Antiviral activity against Tobacco mosaic virus (TMV) infected tobacco leaves exposed to 50 ug/mL for 20 min assessed as inhibition of viral growth measured 72 hr post compound treatment compound by half-leaf juice rubbing method; how it was run: as §3
Tobacco mosaic virus [17] = assay: as §1, with “2000” for “1000”; design: scale not given: the % may be the effect or the level left; how it was run: as §2
Tobacco mosaic virus [18] = assay: as §1, with “2000” for “1000”, “leaf spray” for “irrigation based soil treatment”; design: scale not given: the % may be the effect or the level left; how it was run: as §2
Tobacco mosaic virus [19] = assay: In vivo antiviral activity against Tobacco mosaic virus (TMV) infected tobacco leaves exposed to 1000 ug/mL for 20 min assessed as inhibition of viral growth measured 72 hr post compound treatment compound by half-leaf juice rubbing method; how it was run: as §3
Tobacco mosaic virus [20] = assay: as §1, with “leaf spray” for “irrigation based soil treatment”; design: scale not given: the % may be the effect or the level left; how it was run: as §2
Tobacco mosaic virus [21] = assay: Antiviral activity against Tobacco mosaic virus (TMV) infected tobacco leaves exposed to 10 ug/mL for 20 min assessed as inhibition of viral growth measured 72 hr post compound treatment compound by half-leaf juice rubbing method
How it was run: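 Direct (in vitro) anti-TMV test by half-leaf method. A tobacco leaf at 5-6 leaf age is rubbed with TMV (5.88 × 10-2 μg/mL) and cut along the main vein. One half is immersed in compound and the other in double-distilled water for 20 min. Halves are kept 72 h at 25 °C and 100% humidity, then lesions are counted. Inhibition is derived from mean lesion numbers on the two halves. Triplicates; DHT is the positive control.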

Tobacco mosaic virus [22] = assay: In vivo antiviral activity against Tobacco mosaic virus (TMV) infected tobacco leaves exposed to 10 ug/mL for 20 min assessed as inhibition of viral growth measured 72 hr post compound treatment compound by half-leaf juice rubbing method
Puccinia triticina = assay: Antifungal activity against Puccinia triticina inoculated on 500 ug/mL compound pre-treated wheat plants with 3 to 5 leaves assessed as growth inhibition
How it was run: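 Healthy wheat plants at the 3-5 leaf stage were sprayed with compound (500 μg/mL) and then inoculated with spores. Inhibition percentage was calculated against the corresponding spore stack.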

Tobacco mosaic virus [23] = assay: as §1, with “10” for “1000”, “leaf spray” for “irrigation based soil treatment”; design: scale not given: the % may be the effect or the level left
How it was run: (§4)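 Tobacco plants receive compound either as leaf spray or as soil irrigation. Newly grown leaves are then rubbed with TMV (5.88 × 10-2 μg/mL). Plants are held 72 h at 25 °C and viral lesions are counted. Inhibition ratio = (CK − A)/CK × 100, from mean lesion numbers versus control. Water is CK; tiadinil and BTH are positive controls.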

Tobacco mosaic virus [24] = assay: as §1, with “10” for “1000”; design: scale not given: the % may be the effect or the level left; how it was run: as §4

`CC(N)CC(=O)O` (stereo not given) was tested, and the Activity (Tobacco mosaic virus [1]) was 80%, the “growth inhibition (GI)” value (Tobacco mosaic virus [2]) was 0% and the “growth inhibition (GI)” value (Tobacco mosaic virus [3]) was 5%. The Activity (Tobacco mosaic virus [4]) was 30%, the “growth inhibition (GI)” value (Tobacco mosaic virus [5]) was 7% and the Activity (Tobacco mosaic virus [6]) was 72%. For the same molecule, the Activity (Tobacco mosaic virus [7]) was 50%, the Activity (Tobacco mosaic virus [8]) was 46% and the “growth inhibition (GI)” value (Tobacco mosaic virus [9]) was 8%. For the same molecule, the “growth inhibition (GI)” value (Tobacco mosaic virus [10]) was 9%, the Activity (Tobacco mosaic virus [11]) was 0% and the “growth inhibition (GI)” value (Tobacco mosaic virus [12]) was 4%. The “growth inhibition (GI)” value (Tobacco mosaic virus [13]) was 5%, the “growth inhibition (GI)” value (Tobacco mosaic virus [14]) was 0% and the Activity (Tobacco mosaic virus [15]) was 54%. For the same molecule, the “growth inhibition (GI)” value (Tobacco mosaic virus [16]) was 0%, the Activity (Tobacco mosaic virus [17]) was 80% and the Activity (Tobacco mosaic virus [18]) was 65%. For the same molecule, the “growth inhibition (GI)” value (Tobacco mosaic virus [19]) was 10% and the Activity (Tobacco mosaic virus [20]) was 55%.

For `CSC(=O)c1cccc2nnsc12` [ACIBENZOLAR-S-METHYL], the Activity (Tobacco mosaic virus [1]) was 98%, the “growth inhibition (GI)” value (Tobacco mosaic virus [2]) was 15% and the “growth inhibition (GI)” value (Tobacco mosaic virus [21]) was 0%. The “growth inhibition (GI)” value (Tobacco mosaic virus [3]) was 8%, the Activity (Tobacco mosaic virus [4]) was 95% and the “growth inhibition (GI)” value (Tobacco mosaic virus [22]) was 6%. For the same molecule, the “growth inhibition (GI)” value (Tobacco mosaic virus [5]) was 4%, the Activity (Tobacco mosaic virus [6]) was 95% and the Activity (Tobacco mosaic virus [7]) was 95%. The Activity (Tobacco mosaic virus [8]) was 92%, the “growth inhibition (GI)” value (Tobacco mosaic virus [10]) was 10% and the Activity (Tobacco mosaic virus [11]) was 92%. For the same molecule, the “growth inhibition (GI)” value (Puccinia triticina) was 0%, the “growth inhibition (GI)” value (Tobacco mosaic virus [12]) was 2% and the Activity (Tobacco mosaic virus [23]) was 50%. For the same molecule, the “growth inhibition (GI)” value (Tobacco mosaic virus [14]) was 8%, the Activity (Tobacco mosaic virus [15]) was 96% and the “growth inhibition (GI)” value (Tobacco mosaic virus [16]) was 0%. For the same molecule, the Activity (Tobacco mosaic virus [24]) was 63% and the Activity (Tobacco mosaic virus [20]) was 97%.
